The test system of assay [1] is HeLa. As to the kind of experiment: Induction of apoptosis in human HeLa cells assessed as early apoptotic cells at 10 uM by Annexin V-FITC/propidium iodide staining based flow cytometry (reference value: 5.7%). The format is functional. In short, it runs like this:
(§1)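 HeLa human cervical cancer cells treated with increasing concentrations or for increasing incubation times. Cells stained with annexin V-FITC and propidium iodide and analysed by FACS. Gating: early apoptotic = annexin+/PI−, late apoptotic = annexin+/PI+.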
On the technique in general: A flow cytometer gives signals particle by particle.

The subject of assay [2] is HeLa. Description: Induction of apoptosis in human HeLa cells assessed as necrotic cells at 10 uM by Annexin V-FITC/propidium iodide staining based flow cytometry (reference value: 2.2%). In kind it is functional. An outline of the steps:
as §1

Assay [3] relates to HeLa. Description: Induction of apoptosis in human HeLa cells assessed as live cells at 2.5 uM by Annexin V-FITC/propidium iodide staining based flow cytometry (reference value: 85.2%). The format is functional. An outline of the steps: as §1
Assay [4] concerns HeLa. As to the kind of experiment: Induction of apoptosis in human HeLa cells assessed as early apoptotic cells after 12 hrs by Annexin V-FITC/propidium iodide staining based flow cytometry (reference value: 2.6%). The format is functional. In short, it runs like this: as §1
The subject of assay [5] is HeLa. As to the kind of experiment: Induction of apoptosis in human HeLa cells assessed as late apoptotic cells at 10 uM by Annexin V-FITC/propidium iodide staining based flow cytometry (reference value: 6.9%). The format is functional. An outline of the steps: as §1
For assay [6], the system named is HeLa. Description: Cell cycle arrest in human HeLa cells assessed as accumulation at sub-G1 phase up to 10 uM by propidium iodide staining based flow cytometry (reference value: 6.24%). In kind it is functional.
For assay [7], the system named is HeLa. As to the kind of experiment: Induction of apoptosis in human HeLa cells assessed as live cells after 48 hrs by Annexin V-FITC/propidium iodide staining based flow cytometry (reference value: 92.9%). The format is functional. An outline of the steps: as §1
The test system of assay [8] is HeLa. As to the kind of experiment: Induction of morphological changes in human HeLa cells assessed as apoptotic body formation at 10 uM after 48 hrs by DAPI staining based fluorescence microscopic method. The format is functional, cell-based. In short, it runs like this:
(§2)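 HeLa cells exposed to 10 µM for 48 h, then stained with DAPI. Nuclear shape, size and density (bright condensed, fragmented chromatin, apoptotic bodies) examined by fluorescence microscopy under 358 nm excitation, against untreated control cells.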

Assay [9] relates to HeLa. As to the kind of experiment: Induction of apoptosis in human HeLa cells assessed as live cells after 12 hrs by Annexin V-FITC/propidium iodide staining based flow cytometry (reference value: 92.9%). In kind it is functional. In short, it runs like this: as §1
The test system of assay [10] is HeLa. As to the kind of experiment: Induction of apoptosis in human HeLa cells assessed as late apoptotic cells after 12 hrs by Annexin V-FITC/propidium iodide staining based flow cytometry (reference value: 3.6%). In kind it is functional. In short, it runs like this:
as §1

The test system of assay [11] is HeLa. Description: Induction of apoptosis in human HeLa cells assessed as necrotic cells after 24 hrs by Annexin V-FITC/propidium iodide staining based flow cytometry (reference value: 0.9%). In kind it is functional. In short, it runs like this:
as §1

Assay [12] deals with HeLa. Description: Induction of apoptosis in human HeLa cells assessed as necrotic cells after 48 hrs by Annexin V-FITC/propidium iodide staining based flow cytometry (reference value: 0.9%). The format is functional. In short, it runs like this:
as §1

The test system of assay [13] is HeLa. Description: Induction of apoptosis in human HeLa cells assessed as live cells at 10 uM by Annexin V-FITC/propidium iodide staining based flow cytometry (reference value: 85.2%). The format is functional. In short, it runs like this: as §1
Assay [14] deals with HeLa. As to the kind of experiment: Induction of apoptosis in human HeLa cells assessed as late apoptotic cells after 24 hrs by Annexin V-FITC/propidium iodide staining based flow cytometry (reference value: 3.6%). In kind it is functional. An outline of the steps:
as §1

For assay [15], the system named is HeLa. Description: Induction of apoptosis in human HeLa cells assessed as early apoptotic cells at 5 uM by Annexin V-FITC/propidium iodide staining based flow cytometry (reference value: 5.7%). In kind it is functional. In short, it runs like this: as §1
The subject of assay [16] is HeLa. As to the kind of experiment: Induction of apoptosis in human HeLa cells assessed as necrotic cells at 2.5 uM by Annexin V-FITC/propidium iodide staining based flow cytometry (reference value: 2.2%). The format is functional. An outline of the steps: as §1
The test system of assay [17] is HeLa. Description: Induction of morphological changes in human HeLa cells assessed as chromatin condensation at 10 uM after 48 hrs by DAPI staining based fluorescence microscopic method. The format is functional, cell-based. An outline of the steps:
as §2

Assay [18] has as its system HeLa. As to the kind of experiment: Induction of morphological changes in human HeLa cells assessed as nuclear fragmentation at 10 uM after 48 hrs by DAPI staining based fluorescence microscopic method. The format is functional, cell-based. In short, it runs like this: as §2
Assay [19] concerns HeLa. As to the kind of experiment: Induction of apoptosis in human HeLa cells assessed as late apoptotic cells at 2.5 uM by Annexin V-FITC/propidium iodide staining based flow cytometry (reference value: 6.9%). In kind it is functional. An outline of the steps:
as §1

Each structure is given as a SMILES string. Activity calls are given as the source filed them. The calls are words filed in the database; no cut-off is given here.

With `COc1cc(NC(=O)c2cccc(-c3cc(=O)c4c(OC)c(OC)c(OC)cc4o3)c2)cc(OC)c1OC`, the Activity with HeLa [1] was determined as 22.6%; in the assay on HeLa [2], 12.6%; with HeLa [3] it was 79%; in the assay with HeLa [4], 4.2%; in the assay with HeLa [5] it was 21.2%; in the assay with HeLa [6], 19.14%. Moreover, the Activity in the assay with HeLa [7] turned out to be 33.2%; in the assay with HeLa [9], 89.3%; with HeLa [10], 5.5%; in the assay with HeLa [11] it was 1.8%; in the assay with HeLa [12], 3.7%; in the assay with HeLa [13] it was 43.7%. Further, the Activity with HeLa [14] amounted to 4.4%; with HeLa [15] it was 21.1%; in the assay with HeLa [16] it was 2.4%; in the assay with HeLa [19] it was 6.8%. For the same compound, the result in the assay with HeLa [8], in the assay with HeLa [17] and with HeLa [18] was Active.

Source of the values: ChEMBL document CHEMBL4325889, “Natural products hybrids: 3,5,4'-Trimethoxystilbene-5,6,7-trimethoxyflavone chimeric analogs as potential cytotoxic agents against diverse human cancer cells” (Eur J Med Chem, 2019).
